Results published in ChEMBL document CHEMBL2146472, “Identification and development of the 1,4-benzodiazepin-2-one and quinazoline-2,4-dione scaffolds as submicromolar inhibitors of HAT” (2012).
Converted amounts (≈) assume the structure as drawn. The source made the active and inactive calls. The rule behind the calls is not given here.

tested on: Trypanosoma brucei brucei; assay: Antitrypanosomal activity against bloodstream form of Trypanosoma brucei brucei S427 after 48 hrs by Alamar Blue assay; assay type: functional; conditions: not given
Outline: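 T. b. brucei S427 cultured in HMI-9 with 20% […] FCS, 37 °C, 5% CO2. Compounds from 0.1 M DMSO stocks diluted in HMI-9 (top wells 50, 200 or 400 μM), serially diluted; cells added at 2 × 10⁴ cells/mL. 48 h incubation, then resazurin (Alamar Blue) for further 24 h; fluorescence ex 530/em 590 nm. MIC determined in duplicate.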

MIC	SMILES
inactive	CN1C(=O)CN(CC2CCNCC2)C(=O)c2cc(Cl)ccc21
inactive	O=C(O)CN1C(=O)CN(CC2CCCCC2)C(=O)c2cc(Cl)ccc21

The remaining lines, values behind:

SMILES	MIC
C=CCN1C(=O)CN(CC2CCNCC2)C(=O)c2ccccc21	inactive
CN1C(=O)CN(CC2CCNCC2)C(=O)c2ccccc21	inactive
O=C(O)CN1C(=O)CN(CC2CCCCC2)C(=O)c2ccccc21	inactive

same assay, conditions: S427, 48 h

MIC	SMILES
3.9 µM (≈ 1.66 µg/mL)	O=c1c2ccccc2n(Cc2ccccc2-c2ccccc2)c(=O)n1CC1CCNCC1
31.2 µM (≈ 8.93 µg/mL)	CCn1c(=O)n(CC2CCCCC2)c(=O)c2ccccc21
250 µM (≈ 91 µg/mL)	CCCCN1C(=O)CN(CC2CCNCC2)C(=O)c2cc(Cl)ccc21
125 µM (≈ 70 µg/mL)	CC(C)(C)OC(=O)N1CCC(Cn2c(=O)c3cc(Cl)ccc3n(Cc3ccc(-c4ccccc4)cc3)c2=O)CC1
7.8 µM (≈ 3.42 µg/mL)	O=C1c2ccccc2N(Cc2ccc(-c3ccccc3)cc2)C(=O)CN1CC1CCCCC1
62.5 µM (≈ 18.8 µg/mL)	CCN1C(=O)CN(CC2CCCCC2)C(=O)c2ccccc21
15.6 µM (≈ 5.66 µg/mL)	CCCCN1C(=O)CN(CC2CCCCC2)C(=O)c2cc(Cl)ccc21
31.2 µM (≈ 10.9 µg/mL)	CCCN1C(=O)CN(CC2CCCCC2)C(=O)c2cc(Cl)ccc21
250 µM (≈ 90.9 µg/mL)	O=C1c2ccccc2N(Cc2ccccc2)C(=O)CN1CC1CCNCC1
125 µM (≈ 44.8 µg/mL)	CCOC(=O)CN1C(=O)CN(CC2CCCCC2)C(=O)c2ccccc21
125 µM (≈ 35.8 µg/mL)	CN1C(=O)CN(CC2CCCCC2)C(=O)c2ccccc21
0.97 µM (≈ 0.446 µg/mL)	O=c1c2cc(Cl)ccc2n(Cc2ccc(-c3ccccc3)cc2)c(=O)n1CC1CCNCC1
62.5 µM (≈ 19.7 µg/mL)	CCCN1C(=O)CN(CC2CCCCC2)C(=O)c2ccccc21
31.2 µM (≈ 13.7 µg/mL)	O=C1c2ccccc2N(Cc2ccccc2-c2ccccc2)C(=O)CN1CC1CCNCC1
31.2 µM (≈ 10.8 µg/mL)	CCOC(=O)Cn1c(=O)n(CC2CCCCC2)c(=O)c2ccccc21
62.5 µM (≈ 28.7 µg/mL)	O=c1c2cc(Cl)ccc2n(Cc2ccccc2-c2ccccc2)c(=O)n1CC1CCCCC1
15.6 µM (≈ 5.99 µg/mL)	O=c1c2cc(Cl)ccc2n(Cc2ccccc2)c(=O)n1CC1CCNCC1
7.8 µM (≈ 3.69 µg/mL)	O=C1c2cc(Cl)ccc2N(Cc2ccccc2-c2ccccc2)C(=O)CN1CC1CCCCC1
31.2 µM (≈ 9.57 µg/mL)	Cn1c(=O)n(CC2CCCCC2)c(=O)c2cc(Cl)ccc21
125 µM (≈ 65.7 µg/mL)	CC(C)(C)OC(=O)N1CCC(Cn2c(=O)c3ccccc3n(Cc3ccccc3-c3ccccc3)c2=O)CC1
31.2 µM (≈ 11.3 µg/mL)	O=C1c2ccccc2N(Cc2ccccc2)C(=O)CN1CC1CCCCC1
62.5 µM (≈ 24.6 µg/mL)	CCOC(=O)CN1C(=O)CN(CC2CCCCC2)C(=O)c2cc(Cl)ccc21
62.5 µM (≈ 17 µg/mL)	Cn1c(=O)n(CC2CCCCC2)c(=O)c2ccccc21
7.8 µM (≈ 3.7 µg/mL)	O=C1c2cc(Cl)ccc2N(Cc2ccccc2-c2ccccc2)C(=O)CN1CC1CCNCC1
125 µM (≈ 49.7 µg/mL)	O=C1c2cc(Cl)ccc2N(Cc2ccccc2)C(=O)CN1CC1CCNCC1
250 µM (≈ 94.7 µg/mL)	CCOC(=O)Cn1c(=O)n(CC2CCCCC2)c(=O)c2cc(Cl)ccc21
0.97 µM (≈ 0.446 µg/mL)	O=c1c2cc(Cl)ccc2n(Cc2ccccc2-c2ccccc2)c(=O)n1CC1CCNCC1

More lines, now with the values behind:

SMILES	MIC
O=C1c2ccccc2N(Cc2ccccc2-c2ccccc2)C(=O)CN1CC1CCCCC1	125 µM (≈ 54.8 µg/mL)
CCN1C(=O)CN(CC2CCCCC2)C(=O)c2cc(Cl)ccc21	62.5 µM (≈ 20.9 µg/mL)
O=C1c2cc(Cl)ccc2N(CC2CC2)C(=O)CN1CC1CCCCC1	31.2 µM (≈ 11.3 µg/mL)
O=c1c2ccccc2n(Cc2ccccc2-c2ccccc2)c(=O)n1CC1CCCCC1	7.8 µM (≈ 3.31 µg/mL)
CCCCN1C(=O)CN(CC2CCCCC2)C(=O)c2ccccc21	31.2 µM (≈ 10.3 µg/mL)
O=c1c2cc(Cl)ccc2n(Cc2ccc(-c3ccccc3)cc2)c(=O)n1CC1CCCCC1	125 µM (≈ 57.4 µg/mL)
C=CCN1C(=O)CN(CC2CCCCC2)C(=O)c2ccccc21	125 µM (≈ 39.1 µg/mL)
CC(C)(C)OC(=O)N1CCC(Cn2c(=O)c3cc(Cl)ccc3n(Cc3ccccc3)c2=O)CC1	62.5 µM (≈ 30.2 µg/mL)
C=CCN1C(=O)CN(CC2CCNCC2)C(=O)c2cc(Cl)ccc21	250 µM (≈ 87 µg/mL)
O=C1c2cc(Cl)ccc2N(Cc2ccc(-c3ccccc3)cc2)C(=O)CN1CC1CCCCC1	3.9 µM (≈ 1.84 µg/mL)
CCn1c(=O)n(CC2CCCCC2)c(=O)c2cc(Cl)ccc21	15.6 µM (≈ 5 µg/mL)
O=c1c2ccccc2n(Cc2ccccc2)c(=O)n1CC1CCCCC1	15.6 µM (≈ 5.44 µg/mL)
O=C1c2ccccc2N(CC2CC2)C(=O)CN1CC1CCCCC1	62.5 µM (≈ 20.4 µg/mL)
O=C1c2cc(Cl)ccc2N(Cc2ccccc2)C(=O)CN1CC1CCCCC1	15.6 µM (≈ 6.19 µg/mL)
CC(C)(C)OC(=O)N1CCC(Cn2c(=O)c3cc(Cl)ccc3n(Cc3ccccc3-c3ccccc3)c2=O)CC1	7.8 µM (≈ 4.37 µg/mL)
CCCCn1c(=O)n(CC2CCCCC2)c(=O)c2cc(Cl)ccc21	62.5 µM (≈ 21.8 µg/mL)
C=CCN1C(=O)CN(CC2CCCCC2)C(=O)c2cc(Cl)ccc21	62.5 µM (≈ 21.7 µg/mL)
CCCCN1C(=O)CN(CC2CCNCC2)C(=O)c2ccccc21	62.5 µM (≈ 20.6 µg/mL)
O=c1c2cc(Cl)ccc2n(Cc2ccccc2)c(=O)n1CC1CCCCC1	62.5 µM (≈ 23.9 µg/mL)
CN1C(=O)CN(CC2CCCCC2)C(=O)c2cc(Cl)ccc21	62.5 µM (≈ 20.1 µg/mL)
